Experimental data reported in ChEMBL document CHEMBL1123101, “Pseudosymmetry and bioisosterism in biaryl pyridyl competitive histamine H2-receptor antagonists” (J Med Chem, 1985).
Calls of active or inactive are those of the source. No cut-off for these calls is given here.

What was measured:
[1] = target: Histamine H2 receptor (Cavia porcellus) (UniProt P47747); test: Dissociation constant of H2 receptor antagonist activity against guinea pig atrium; format: functional, tissue-based; settings: Cardiac atrium
Canis familiaris [2] = test: Maximum percent inhibition of acid output in pentagastrin-stimulated Heidenhain pouch dog at dose (5 mg/kg) administered intravenously; format: functional; settings: Canis lupus familiaris, iv
Method in brief: (§1)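 Fasted unanesthetized Heidenhain pouch dogs, with acid output stimulated to near maximum by continuous pentagastrin infusion into a leg vein. Gastric juice was collected every 30 min, ten collections per dog. Acid was titrated to pH 7.4 with 0.1 N NaOH. Compound or vehicle was given iv 90 min after the infusion started. Percent inhibition compares the lowest post-dose acid output with the mean output just before dosing. Single experiments.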

Canis familiaris [3] = test: Antisecretory dose in mg/kg required for 50% inhibition in dogs by intravenous administration; format: functional, Canis lupus familiaris
Method in brief: (§2)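 Pentagastrin-stimulated Heidenhain pouch dogs were dosed iv, and acid output was titrated from 30-min collections. Percent inhibition compares the lowest post-dose output with the pre-dose mean. The dose giving 50% inhibition came from linear regression of log dose on percent inhibition in n dogs.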

[4] = Partition coefficient (logP); format: physicochemical; settings: octanol/water
Canis familiaris [5] = test: Maximum percent inhibition of acid output in pentagastrin-stimulated Heidenhain pouch dog following 1 mg/kg i.v. administration.; format: functional; settings: Canis lupus familiaris, route intravenous; method in brief: as §1
Canis familiaris [6] = test: Maximum percent inhibition of acid output in pentagastrin-stimulated Heidenhain pouch dog following 10 mg/kg i.v. administration.; format: functional; settings: Canis lupus familiaris, route intravenous; method in brief: as §1
Canis familiaris [7] = test: Maximum percent inhibition of acid output in pentagastrin-stimulated Heidenhain pouch dog at dose (25 mg/kg) administered intravenously; format: functional; settings: Canis lupus familiaris, iv; method in brief: as §1
Canis familiaris [8] = species: Canis familiaris; test: Effective dose for acid output in pentagastrin-stimulated Heidenhain pouch dog; format: functional, Canis lupus familiaris; method in brief: as §2
Canis familiaris [9] = test: Maximum percent inhibition of acid output in pentagastrin-stimulated Heidenhain pouch dog at dose (0.5 mg/kg) administered intravenously; format: functional; settings: Canis lupus familiaris, iv; method in brief: as §1
Canis familiaris [10] = test: Maximum percent inhibition of acid output in pentagastrin-stimulated Heidenhain pouch dog at dose (23 mg/kg) administered intravenously; format: functional; settings: Canis lupus familiaris, iv; method in brief: as §1
Canis familiaris [11] = test: Maximum percent inhibition of acid output in pentagastrin-stimulated Heidenhain pouch dog at dose (9 mg/kg) administered intravenously; format: functional; settings: Canis lupus familiaris, iv; method in brief: as §1
Canis familiaris [12] = test: Maximum percent inhibition of acid output in pentagastrin-stimulated Heidenhain pouch dog at dose (8 mg/kg) administered intravenously; format: functional; settings: Canis lupus familiaris, iv; method in brief: as §1
Canis familiaris [13] = test: Maximum percent inhibition of acid output in pentagastrin-stimulated Heidenhain pouch dog at dose(mg/kg) administered intravenously; format: functional, Canis lupus familiaris; method in brief: as §1
[14] = target: Histamine H2 receptor (Cavia porcellus) (UniProt P47747); test: Dissociation constant of H2 receptor antagonist activity against guinea pig atrium;NA means not active; format: functional, tissue-based; settings: Cardiac atrium
Method in brief: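 Right atria from guinea pigs killed by a blow to the head, hung isometrically in oxygenated (95% O2/5% CO2) Krebs–Henseleit buffer at pH 7.4 and 32 ± 2 °C, and stabilized about 1 h. Histamine dose–response curves were run before and after antagonist at set final concentrations, with 3- or 30-min drug equilibration. DR is the ratio of half-maximal histamine concentrations. KB = B/(DR − 1). Schild slope is log(DR − 1) vs log B.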

Chain of Histamine H2 receptor (Cavia porcellus) (P47747 whole entry): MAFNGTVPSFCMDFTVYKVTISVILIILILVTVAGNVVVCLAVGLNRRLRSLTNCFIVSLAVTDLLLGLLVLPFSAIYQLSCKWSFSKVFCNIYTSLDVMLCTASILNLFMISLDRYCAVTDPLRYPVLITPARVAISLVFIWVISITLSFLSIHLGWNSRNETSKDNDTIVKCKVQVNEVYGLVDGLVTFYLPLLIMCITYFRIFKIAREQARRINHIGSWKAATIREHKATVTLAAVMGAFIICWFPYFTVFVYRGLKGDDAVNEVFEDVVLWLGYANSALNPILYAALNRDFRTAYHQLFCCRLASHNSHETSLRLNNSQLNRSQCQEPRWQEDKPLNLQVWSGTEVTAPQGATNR

Cc1ccc(CNc2cc(-c3n[nH]c(N)n3)ccn2)cc1
KB [1]: 0.13 µM | inhibition in vivo at 5 mg/kg (Canis familiaris [2]): 33% | -Log I50 (Canis familiaris [3]): -1.03 | logP [4]: 2.69

Nc1n[nH]c(-c2ccnc(N3CCCC3)c2)n1
inhibition in vivo at 1 mg/kg (Canis familiaris [5]): 0%

CCc1cc(-c2n[nH]c(N)n2)ccn1
KB [1]: 1.8 µM | inhibition in vivo at 5 mg/kg (Canis familiaris [2]): 55%

CC(C)Nc1cc(-c2n[nH]c(N)n2)ccn1
KB [1]: 3.6 µM | inhibition in vivo at 5 mg/kg (Canis familiaris [2]): 52%

CCNc1cc(-c2c[nH]cn2)ccn1
KB [1]: 0.59 µM | inhibition in vivo at 10 mg/kg (Canis familiaris [6]): 27%

CCN(C)c1cc(-c2n[nH]c(N)n2)ccn1
inhibition in vivo at 1 mg/kg (Canis familiaris [5]): 42%

Cc1nc(-c2ccncc2)c[nH]1
inhibition in vivo at 25 mg/kg (Canis familiaris [7]): 56%

CCNc1cc(-c2nc[nH]n2)ccn1
KB [1]: 5 µM | inhibition in vivo at 10 mg/kg (Canis familiaris [6]): 29%

Nc1n[nH]c(-c2ccnc(NCc3ccccc3)c2)n1
KB [1]: 0.71 µM | inhibition in vivo at 1 mg/kg (Canis familiaris [5]): 21% | -Log I50 (Canis familiaris [3]): -0.568 | logP [4]: 2.15 | inhibition in vivo at 10 mg/kg (Canis familiaris [6]): 72%

CCNc1cc(-c2c[nH]c(N)n2)ccn1
KB [1]: 3.3 µM | inhibition in vivo at 1 mg/kg (Canis familiaris [5]): 22% | inhibition in vivo at 10 mg/kg (Canis familiaris [6]): 74%

CCNc1cc(-c2n[nH]c(N)n2)ccn1
KB [1]: 0.23 µM | ED50 (Canis familiaris [8]): 0.87 mg/kg | -Log I50 (Canis familiaris [3]): -0.028 | logP [4]: 1.13

Nc1cc(-c2n[nH]c(N)n2)ccn1
KB [1]: 2.2 µM | ED50 (Canis familiaris [8]): 2.35 mg/kg | -Log I50 (Canis familiaris [3]): -0.306 | logP [4]: 0.11

CCNc1cc(-c2n[nH]c(NCC)n2)ccn1
KB [1]: 4.7 µM | inhibition in vivo at 1 mg/kg (Canis familiaris [5]): 38% | inhibition in vivo at 0.5 mg/kg (Canis familiaris [9]): 21%

CCCc1n[nH]c(-c2ccnc(NCC)c2)n1
KB [1]: 11 µM | inhibition in vivo at 10 mg/kg (Canis familiaris [6]): 45%

Cc1ccc(CNc2cc(-c3n[nH]c(N)n3)ccn2)cc1C
KB [1]: 0.11 µM | inhibition in vivo at 5 mg/kg (Canis familiaris [2]): 49% | -Log I50 (Canis familiaris [3]): -0.718 | logP [4]: 3.08

CCCCCCNc1cc(-c2n[nH]c(N)n2)ccn1
KB [1]: 0.27 µM | -Log I50 (Canis familiaris [3]): -1.2 | logP [4]: 3.3 | inhibition in vivo at 10 mg/kg (Canis familiaris [6]): 40%

CCNc1cc(-c2n[nH]c(CC)n2)ccn1
KB [1]: 1.3 µM | inhibition in vivo at 5 mg/kg (Canis familiaris [2]): 17%

Nc1n[nH]c(-c2ccnc(NCCO)c2)n1
KB [1]: 2 µM | -Log I50 (Canis familiaris [3]): -1.31 | logP [4]: 0.24 | inhibition in vivo at 10 mg/kg (Canis familiaris [6]): 34%

C=CCNc1cc(-c2nc(N)n[nH]2)ccn1
KB [1]: 0.48 µM | inhibition in vivo at 1 mg/kg (Canis familiaris [5]): 31% | -Log I50 (Canis familiaris [3]): -0.37 | logP [4]: 1.26

COCCNc1cc(-c2n[nH]c(N)n2)ccn1
KB [1]: 3.5 µM | inhibition in vivo at 1 mg/kg (Canis familiaris [5]): 11% | -Log I50 (Canis familiaris [3]): -0.88 | logP [4]: 0.94 | inhibition in vivo at 10 mg/kg (Canis familiaris [6]): 50%

Cc1n[nH]c(-c2ccnc(CO)c2)n1
KB [1]: 23 µM | inhibition in vivo at 10 mg/kg (Canis familiaris [6]): 7%

CN/C(=N\CCSCc1nc[nH]c1C)NC#N [CIMETIDINE]
ED50 (Canis familiaris [8]): 1.02 mg/kg

CNc1cc(-c2n[nH]c(N)n2)ccn1
KB [1]: 0.56 µM | inhibition in vivo at 1 mg/kg (Canis familiaris [5]): 50% | -Log I50 (Canis familiaris [3]): 0 | logP [4]: 0.694

CCNc1cc(-c2n[nH]c(CO)n2)ccn1
KB [1]: 4.5 µM | inhibition in vivo at 1 mg/kg (Canis familiaris [5]): 20% | inhibition in vivo at 10 mg/kg (Canis familiaris [6]): 53%

CCNc1cc(-c2n[nH]c(NC)n2)ccn1
KB [1]: 1.3 µM | inhibition in vivo at 1 mg/kg (Canis familiaris [5]): 35% | inhibition in vivo at 10 mg/kg (Canis familiaris [6]): 72%

Nc1n[nH]c(-c2ccncc2)n1
inhibition in vivo at 23 mg/kg (Canis familiaris [10]): 73% | KB [1]: 42 µM | inhibition in vivo at 10 mg/kg (Canis familiaris [6]): 43%

Nc1n[nH]c(-c2ccnc(Nc3ccccc3)c2)n1
inhibition in vivo at 10 mg/kg (Canis familiaris [6]): 0%

Cc1cc(-c2c[nH]c(C)n2)ccn1
KB [1]: 4.6 µM | inhibition in vivo at 10 mg/kg (Canis familiaris [6]): 24%

CCNc1cc(-c2n[nH]c(C)n2)ccn1
KB [1]: 0.55 µM | inhibition in vivo at 1 mg/kg (Canis familiaris [5]): 35%

Nc1n[nH]c(-c2ccnc(NCCc3ccccc3)c2)n1
KB [1]: 1.9 µM | -Log I50 (Canis familiaris [3]): -1 | logP [4]: 2.63 | inhibition in vivo at 10 mg/kg (Canis familiaris [6]): 50%

Cc1cc(-c2n[nH]c(N)n2)ccn1
KB [1]: 13 µM | inhibition in vivo at 5 mg/kg (Canis familiaris [2]): 60% | inhibition in vivo at 1 mg/kg (Canis familiaris [5]): 26%

CCNc1cc(-c2c[nH]c(C)n2)ccn1
KB [1]: 1.4 µM | inhibition in vivo at 10 mg/kg (Canis familiaris [6]): 55%

Cc1n[nH]c(-c2ccnc(Cc3ccccc3)c2)n1
inhibition in vivo at 10 mg/kg (Canis familiaris [6]): 31%

Nc1n[nH]c(-c2ccnc(NCc3ccc(Cl)cc3)c2)n1
KB [1]: 0.3 µM | inhibition in vivo at 1 mg/kg (Canis familiaris [5]): 21% | -Log I50 (Canis familiaris [3]): -0.428 | logP [4]: 2.85

CCCCNc1cc(-c2n[nH]c(N)n2)ccn1
KB [1]: 0.67 µM | inhibition in vivo at 9 mg/kg (Canis familiaris [11]): 69% | inhibition in vivo at 1 mg/kg (Canis familiaris [5]): 29% | -Log I50 (Canis familiaris [3]): -0.5 | logP [4]: 2.15

CN(C)c1cc(-c2n[nH]c(N)n2)ccn1
KB [1]: 3.2 µM | inhibition in vivo at 5 mg/kg (Canis familiaris [2]): 80% | inhibition in vivo at 1 mg/kg (Canis familiaris [5]): 48%

CCCc1cc(-c2n[nH]c(N)n2)ccn1
KB [1]: 4 µM | inhibition in vivo at 5 mg/kg (Canis familiaris [2]): 0%

CC(C)(C)c1ccc(CNc2cc(-c3n[nH]c(N)n3)ccn2)cc1
KB [1]: 0.14 µM | inhibition in vivo at 8 mg/kg (Canis familiaris [12]): 0%

Nc1n[nH]c(-c2ccnc(NCCCc3ccccc3)c2)n1
logP [4]: 3.05 | inhibition in vivo at 10 mg/kg (Canis familiaris [6]): 30%

CCCCCCCCCCNc1cc(-c2n[nH]c(N)n2)ccn1
Kb [1]: 4.78 µM | Inhibition (Canis familiaris [13]): 14% | -Log I50 (Canis familiaris [3]): -1.7 | logP [4]: 4.07

CCCNc1cc(-c2n[nH]c(N)n2)ccn1
KB [1]: 0.77 µM | inhibition in vivo at 5 mg/kg (Canis familiaris [2]): 64% | inhibition in vivo at 1 mg/kg (Canis familiaris [5]): 33% | -Log I50 (Canis familiaris [3]): -0.379 | logP [4]: 1.61

CCNc1cc(-c2n[nH]c(Cc3ccccc3)n2)ccn1
inhibition in vivo at 10 mg/kg (Canis familiaris [6]): 19% | KB [14]: inactive
